# Assay results of several laboratories.
# Compare with care: the assays were run in different laboratories.
# Target: 5-hydroxytryptamine receptor 2B (HTR2B, Homo sapiens, UniProt P41595)
SMILES,test,quantity,value
CCCC[C@H](NC(=O)[C@H](C)c1c(C)[nH]c2ccc(O)cc12)c1ncc(-c2cc3ccccc3nc2OC)[nH]1,ligand displacement,IC50,740 nM
CCCCN1CCC(COC(=O)c2ccc(N)c(OCF)c2)CC1,"cell-free assay, radioligand",Ki,> 10000 nM
CCOCc1nc(O)c(-c2nnc(Cc3ccc(Cl)cn3)o2)c(O)c1-c1c(OC)cccc1OC,"ligand displacement, radioligand",IC50,> 30000 nM
CNC(=O)[C@@]12C[C@@H]1[C@@H](n1cnc3c(NCCc4ccccc4)nc(I)nc31)[C@H](O)[C@@H]2O,"cell-free assay, radioligand",Ki,117 nM
Cc1cc(NC(=O)Nc2ccc3c(ccn3C)c2)sn1,"ligand displacement, radioligand",IC50,160 nM
Cc1ccc2cccc(N3CCN(CCCCOc4ccc5sc(C(C)C)nc5c4)CC3)c2n1,"cell-free assay, radioligand",Ki,43 nM
COCCN(CCOC)C(=O)[C@@]12C[C@@H]1[C@@H](n1cnc3c(NC(C4CC4)C4CC4)nc(Cl)nc31)[C@H](O)[C@@H]2O,"ligand displacement, radioligand",Ki,1230 nM
O=C1c2ccccc2CCN1CCCCN1CCN(c2cccc(Cl)c2Cl)CC1,"ligand displacement, radioligand",Ki,1.8 nM
CC(C)c1nc2cc(OCCCCN3CCN(c4cccc5c4OCCO5)CC3)ccc2s1,"cell-free assay, radioligand",Ki,32 nM
CCOC(=O)[C@@]12C[C@@H]1[C@@H](n1cnc3c(N[C@H](C4CCC4)C4CC4)nc(I)nc31)[C@H](O)[C@@H]2O,"calcium signal, antagonist",Kb,1.74 nM
